Assay results collected from several papers.
Protocols differ between the studies behind these lines.
Target: Mitogen-activated protein kinase kinase kinase 11 (MAP3K11, Homo sapiens, UniProt Q16584)
Effect on: enzyme activity
Mode: inhibitor

Structure (SMILES) | technique | concentration | remaining activity [%]
Oc1cccc(-c2nc(N3CCOCC3)c3oc4ncccc4c3n2)c1 | – | 10 µM | 57
Cc1ccc(C(=O)Nc2ccc(CN3CCN(C)CC3)c(C(F)(F)F)c2)cc1C#Cc1cnc2cccnn12 | – | 23.5 nM | 98
Brc1cnc(Nc2cccc(CN3CCOCC3)c2)nc1NCCc1c[nH]cn1 | radiometric | 1 µM | 2
Cc1sc(C(=O)NC2COC2)cc1-n1cc(NC(=O)Nc2c(F)cccc2Cl)cn1 | – | 10 µM | 90.7
CC(C)(O)[C@H]1CC[C@H](Nc2ccc3ncc(-c4cccc(C(F)(F)F)c4)n3n2)CC1 | – | 1 µM | 68.9
Cc1nn(CC(F)(F)F)cc1Nc1ncc(C2CC2)c(NCCc2c[nH]cn2)n1 | radiometric | 1 µM | 91
FC(F)c1nc2ccccc2n1-c1nc(N2CCOCC2)nc(N2CCOCC2)n1 | – | 10 µM | 97
O=C(Nc1cnn(-c2csc(C(=O)NC3COC3)c2)c1)Nc1ccccc1Cl | – | 5 µM | 93.5
CC(C)(C)c1nc2c(s1)c1nc(N)ncc1c1ccc(NS(=O)(=O)c3c(F)cccc3F)c(F)c12 | radiometric | 1 µM | 22
O=C(Nc1cccc(Nc2ncc(Br)c(NCCc3cnc[nH]3)n2)c1)N1CCCC1 | radiometric | 1 µM | 2
COc1cc(Nc2cnc(C#N)c(O[C@H](C)CN(C)C)n2)ncc1-c1cnn(C)c1 | radiometric | 10 µM | 69
